This is a sample that favours compounds with a hit; in the whole collection about 2.1% have one here.
PP5 inh = blocks human protein phosphatase 5 activity | inhibition, % at 6.7 µM | hit rate 0.18% among 320,000 | purified PP5c, OMFP substrate fluorescence;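 active means inhibition above the campaign's mean inhibition across all tested compounds plus 3 SD, cut at about 9.5% in these data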;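 further: 0% = DMSO only and 100% = 100 µM cantharidin control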
GSTO1 inh = blocks human GSTO1 in RBBP9 counter-screen | P78417 | recombinant GSTO1, activity-based probe fluorescence polarization | inhibition, % at 5.96 µM | hit rate 1.1% among 300,000;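 active means inhibition above the campaign mean inhibition plus 3 SD, cut at about 35% in these data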;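 further: 0% = GSTO1-1 with DMSO and 100% = wells lacking GSTO1-1 enzyme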
Target sequence (P78417 whole entry, looked up): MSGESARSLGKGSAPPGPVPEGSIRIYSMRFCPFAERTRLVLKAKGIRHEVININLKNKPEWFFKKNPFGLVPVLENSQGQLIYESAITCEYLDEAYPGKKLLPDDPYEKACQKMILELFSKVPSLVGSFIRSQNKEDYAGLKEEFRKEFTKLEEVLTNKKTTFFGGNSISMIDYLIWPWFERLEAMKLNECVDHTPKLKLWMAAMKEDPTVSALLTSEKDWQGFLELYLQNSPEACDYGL
Apaf-1 inh = inhibitors of human Apaf-1 apoptosome. reconstituted apoptosome caspase-3 activity, DEVD-Rh110 fluorescence. inhibition, % at 20 µM. hit rate 0.71% among 330,000; active means inhibition of at least 40% at 20 µM;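 further: plate controls were DMSO wells for no effect and DEVD-CHO caspase inhibitor wells for full effect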
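Material: reconstituted apoptosome with Apaf-1, cytochrome c, caspase-9, procaspase-3, dATP; medium: pH 7.5 Hepes buffer with CHAPS, BSA, DTT; also added: cytochrome c and DEVD-Rh110 substrate; timing: 30 min plus 50 min, RT; signal: Rh110 fluorescence intensity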
TDP2 inh = TDP2 (human) inhibition, absorbance primary screen; O95551; recombinant TDP2, T5PNP hydrolysis, p-nitrophenol absorbance 415 nm; inhibition, % at 12.8 µM; hit rate 0.34% among 370,000; AID 720702;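 active means inhibition above the mean of all tested compounds plus 3 SD, set per campaign, cut at about 25% in these data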;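 further: 0% = DMSO with enzyme and 100% = buffer with substrate but no TDP2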
Target sequence (O95551 whole entry, looked up): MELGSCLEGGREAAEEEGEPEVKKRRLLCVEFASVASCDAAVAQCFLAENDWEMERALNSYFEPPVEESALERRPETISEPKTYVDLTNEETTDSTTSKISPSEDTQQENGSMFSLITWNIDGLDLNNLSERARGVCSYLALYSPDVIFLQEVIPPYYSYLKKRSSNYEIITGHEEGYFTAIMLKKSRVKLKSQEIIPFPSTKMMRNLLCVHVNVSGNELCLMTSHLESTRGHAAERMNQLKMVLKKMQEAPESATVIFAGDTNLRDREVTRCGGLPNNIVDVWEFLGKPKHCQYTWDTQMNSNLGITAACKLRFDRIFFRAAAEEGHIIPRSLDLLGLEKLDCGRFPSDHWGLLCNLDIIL
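System – recombinant human TDP2 · Quantity – TDP2 enzyme at 120 nM final · Doses – single concentration, 12.8 µM nominal, with 1% DMSO · Incubation – 2 h at 37 °C · Measured by – epi absorbance of p-nitrophenol freed from T5PNP by hydrolysis · Read-out – % inhibition relative to enzyme-containing and enzyme-free wells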
PP1 inh = blocks human PP1-alpha phosphatase, a PP5 counter-screen; AID 2235; hit rate 0.9% among 320,000; purified PP1alpha, OMFP fluorescence; inhibition, % at 6.7 µM;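 active means inhibition above the mean inhibition of all tested compounds plus 3 SD, computed separately for each screening campaign, cut at about 15% in these data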
PP1 inh confirm = confirmation of human PP1 phosphatase inhibitors | shares compounds with PP1 inh | purified PP1alpha, OMFP substrate fluorescence | inhibition, % at 6.7 µM | hit rate 52% among 1,900 | AID 2358;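 active means mean PP1 inhibition above a set limit taken from the earlier primary screen, cut at about 15% in these data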
PP5 counter = inhibits human PP5 phosphatase in PP1 counter-screen; shares compounds with PP1 inh; purified PP5c, OMFP fluorescence; inhibition, % at 6.7 µM; hit rate 4% among 1,900; AID 2360;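 active means mean PP5 inhibition over triplicate wells above about 9.5% taken from the earlier PP1 screen, limit read from the data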
Apaf-1 inh conf = Apaf-1 inhibition, single-dose confirmed | AID 504614 | shares compounds with Apaf-1 inh | reconstituted apoptosome, caspase-3 DEVD-Rh110 fluorescence | hit rate 25% among 1,800 | inhibition, % at 20 µM;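 active means mean inhibition of at least 40% at 20 µM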;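 further: plate controls were DMSO wells for no effect and DEVD-CHO caspase inhibitor control wells for full effect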
Rh110 quench = Rh110 signal interference in Apaf-1 inhibitor counter-screen; shares compounds with Apaf-1 inh; Rh110 fluorescence interference, quenched caspase reaction; activation (fluorescence interference), % at 20 µM; 1,800 tested, under 10 active; AID 504615;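 active means signal rise of 40% or more at 20 µM, treated as a fluorescence artifact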
Apaf1 inh interf = counter-screen for Apaf-1 inhibitors: fluorescence interference, dose response. shares compounds with Apaf-1 inh. fluorescence interference counterscreen, Apaf-1 assay format. IC50, µM. 460 tested, under 10 active. AID 588538; call rule not given here
TDP2 inh conf = confirmation of human TDP2 inhibitors; recombinant human TDP2, absorbance read-out; AID 743263; inhibition, % at 12.8 µM; shares compounds with TDP2 inh; hit rate 22% among 1,100; in the data active means inhibition above about 25%;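 further: 0% = vehicle with enzyme and 100% = no enzyme buffer only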
An asterisk follows results filed as active; . = no result given.

SMILES	PP5 inh	GSTO1 inh	Apaf-1 inh	TDP2 inh	PP1 inh	Apaf-1 inh conf	Rh110 quench	others
O=[N+]([O-])c1ccc(-[n+]2c(-c3ccccc3)cc(-c3ccccc3)cc2-c2ccccc2)cc1	0	-1	3	12	0	.	.
COc1ccc(N2C(=O)NC(=O)/C(=C\c3ccc([N+](=O)[O-])s3)C2=O)cc1	2	32	32	-10	4	.	.
CCC(C)N1C(=O)NC(=O)C2(Cc3c(ccc4ccccc34)N(C)C2)C1=O (centres undefined)	6	19	65*	5	3	30	4
COCCOC(=O)c1c(N)n(Cc2ccccc2)c2nc3ccccc3nc12	5	28	83*	-1	2	15	2
O=C1C=Cc2ccccc2C1=O	-2	29	62*	.	-3	.	.
Cc1cc(C(=O)Nc2ccccc2)nn1C(C)(C)C	-1	7	-1	2	8	.	.
CC(C)CCn1c(=O)c(C(=O)NCc2ccc3c(c2)OCO3)c(O)c2ccccc21	2	9	9	-4	-1	.	.
O=C(NCCN1CCC2(CC1)C(=O)NCN2c1ccccc1)C(c1ccccc1)c1ccccc1	.	.	.	6	.	.	.
CCOC(=O)c1c(C)n(Cc2ccccc2)c2ccc(O)cc12	6	5	5	-6	6	.	.
CCC12CCN(CC3(O)CC3)C(Cc3ccc(O)cc31)C2(C)C (centres undefined)	.	.	.	2	.	.	.
CCn1nc(/C=C/c2ccccc2)nc2c(=O)n(C)c(=O)nc1-2	.	.	99*	79*	.	100*	9	Apaf1 inh interf=>100
CCN(CC)c1ccc(/C=C/[N+](=O)[O-])cc1	-1	36*	2	12	2	.	.
COC(=O)C1=C(c2ccc(OCc3ccccc3)cc2)C[C@@H]2CC[C@H]1N2C(=O)NC1CCN(Cc2ccccc2)CC1	1	.	58*	.	6	23	10
Cc1nccc2c1[nH]c1ccc(Br)cc12	0	-11	8	-5	21*	.	.	PP1 inh confirm=-1;PP5 counter=-1
CCC(NC(=O)OCc1ccccc1)P(=O)(Oc1ccccc1)Oc1ccccc1 (centres undefined)	.	.	.	3	.	.	.
N#CCC[C@H]1CC[C@]2(CCCN(Cc3ccccn3)C2)O1	.	.	.	-10	.	.	.
Nc1c(C(=O)NCc2ccco2)c2nc3ccccc3nc2n1Cc1ccccc1	4	-2	23	20	5	.	.
Clc1ccc(COC(Cn2ccnc2)c2ccc(Cl)cc2Cl)c(Cl)c1 (centres undefined)	2	2	25	6	23*	.	.	PP1 inh confirm=27*;PP5 counter=2
COC(=O)C1=C(c2ccc3ccccc3c2)C[C@@H]2CC[C@H]1N2C(=O)NCCCOC(C)C	4	.	13	-8	9	.	.
COC(=O)C1(N(C)c2ccccc2)CCN(Cc2ccccc2)CC1	.	.	.	9	.	.	.
COC(=O)C1=C(c2ccc(-c3ccccc3)c(F)c2)C[C@@H]2CC[C@H]1N2C(=O)NCc1cccc2ccccc12	3	.	24	-7	23*	.	.	PP1 inh confirm=4;PP5 counter=2
CC(C)[C@@]1(NC(=O)[C@@H]2C[C@@H]3c4cccc5[nH]cc(c45)C[C@H]3N(C)C2)O[C@@]2(O)[C@@H]3CCCN3C(=O)[C@H](Cc3ccccc3)N2C1=O	1	-3	23	-4	1	.	.
CC(C)OCCCNC(=O)c1c(N)n(CC2CCCO2)c2nc3ccccc3nc12 (centres undefined)	4	24	94*	82*	-1	30	17	TDP2 inh conf=7
COc1c2c(cc3c1OCO3)CCN(C)C2	1	7	-8	0	1	.	.
CC(C)C(CN1CCC(C)(c2cccc(O)c2)[C@@H](C)C1)NC(=O)C1Cc2ccc(O)cc2CN1 (some centres undefined)	.	.	.	2	.	.	.
SMILES	PP5 inh	GSTO1 inh	Apaf-1 inh	TDP2 inh	PP1 inh	Apaf-1 inh conf	Rh110 quench	others
O=[N+]([O-])c1ccc(NC2CCCC2)c2ccncc12	1	2	42*	.	7	15	2
O=c1[nH]c(O)c(/C=C2\C=Nc3ccc(OCc4ccccc4)cc32)c(=O)[nH]1	0	-4	5	2	19*	.	.	PP1 inh confirm=24*;PP5 counter=-4
Cc1ccccc1CCC[C@H](CC1CCCCC1)CN(C)C(=O)Oc1ccccc1	.	.	.	15	.	.	.
CS(=O)(=O)N1Cc2cc(Br)ccc2-n2nncc2C1	.	.	.	1	.	.	.
Cc1cc(O)c2c(c1)C(=O)C13C(=C2O)C(=O)[C@H]2[C@@H](O)[C@@H]1[C@H]1[C@H](O)[C@@H]3C(=O)C3=C(O)c4c(O)cc(C)cc4C(=O)C312 (some centres undefined)	3	28	16	.	40*	.	.	PP1 inh confirm=34*;PP5 counter=-2
CN1C[C@H](CO)C=C2c3cccc4[nH]cc(c34)C[C@H]21	4	18	30	13	32*	.	.	PP1 inh confirm=-3;PP5 counter=1
CCCNC(=O)c1c(N)n(CC2CCCO2)c2nc3ccccc3nc12 (centres undefined)	6	35*	93*	16	3	44*	8	Apaf1 inh interf=>100
CCC1C=CC=CC[C@H](C)[C@@H](O)[C@](C)(O)C(=O)[C@@H](C)[C@H](O)[C@@H](C)C(=O)[C@H](C)[C@@H](O)[C@H](C)C=CC(=O)OC2[C@@H](C)C(CC1)OC1(CC[C@@H](C)C(C[C@H](C)O)O1)[C@@H]2C (some centres undefined)	8	2	20	.	2	.	.
O=C(O)C1C2CCC(O2)C1C(=O)Nc1cccc(Br)c1 (centres undefined)	69*	7	-19	2	69*	.	.	PP1 inh confirm=9;PP5 counter=19*
COC(=O)C1=C(c2cccc(OCc3ccccc3)c2)C[C@@H]2CC[C@H]1N2C(=O)NCc1ccc(C(C)(C)C)cc1	6	.	24	3	20*	.	.	PP1 inh confirm=2;PP5 counter=-1
CN1C(=O)/C(=C/c2cccn2-c2ccc3ccccc3c2)C(=O)NC1=S	2	55*	5	7	14	.	.
S=P(c1ccccc1)(c1ccccc1)c1cnc2ccccn12	.	.	.	-5	.	.	.
Nc1c(C(=O)NCc2ccco2)c2nc3ccccc3nc2n1CCN1CCOCC1	2	-8	44*	-3	5	.	.

Screening results from PubChem BioAssay.
